Assay outcomes (PubChem BioAssay)
SENP7 inh – SENP7 protease inhibitors, primary screen, biochemical, luminescence, uHTS | 1.5% of 330,000 active | inhibition, % at 5 µM | Sentrin-specific protease 7 (Homo sapiens), Q9BQF6 | recombinant SENP7, Z-RLRGG-aminoluciferin luminescence, 40 min;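 active = inhibition above about 50% at the single test dose, limit read from the data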;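 also: plate controls were DMSO with enzyme for no effect and no enzyme buffer wells for full effect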
SENP1 inh – human SENP1 catalytic domain inhibitors, primary screen, biochemical, FRET, uHTS; Sentrin-specific protease 1 (Homo sapiens), Q9P0U3; 0.21% of 360,000 active; inhibition, % at 10 µM; recombinant SENP1 catalytic domain, CyPet-SUMO1-YPet FRET cleavage;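 active = inhibition at least 30% at 10 µM, raw YFP signal under a set limit, fluorescence ratio 0.5 to 1.5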;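 also: 0% = enzyme with DMSO and 100% = no enzyme wells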
Target sequence (Q9P0U3 419-644 limits assumed): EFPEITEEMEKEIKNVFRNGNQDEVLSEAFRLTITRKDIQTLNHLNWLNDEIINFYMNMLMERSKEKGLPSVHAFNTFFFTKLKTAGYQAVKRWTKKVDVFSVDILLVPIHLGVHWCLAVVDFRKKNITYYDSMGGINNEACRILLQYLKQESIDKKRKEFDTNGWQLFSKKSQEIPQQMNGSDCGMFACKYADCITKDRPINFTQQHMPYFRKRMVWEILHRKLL
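Assay system – human recombinant His6-tagged SENP1 catalytic domain enzyme · Input – SENP1 enzyme, 20 pM final · Buffer or medium – Tris pH 8 buffer plus EDTA, NaCl, BME, BSA, NP40, catalase · Schedule – 50 min reaction at room temperature · Technique – FRET read of cyan and yellow fluorescence · Control set – no-enzyme wells low, DMSO-plus-enzyme wells high control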
SENP8 block-1 – SENP8 protease inhibitors, primary screen, biochemical, luminescence. Sentrin-specific protease 8 (Homo sapiens), Q96LD8. purified SENP8, Z-RLRGG-aminoluciferin cleavage. inhibition, % at 10 µM. 1.2% of 330,000 active; in the data active = inhibition above about 50%
Target sequence (Q96LD8 whole entry, looked up): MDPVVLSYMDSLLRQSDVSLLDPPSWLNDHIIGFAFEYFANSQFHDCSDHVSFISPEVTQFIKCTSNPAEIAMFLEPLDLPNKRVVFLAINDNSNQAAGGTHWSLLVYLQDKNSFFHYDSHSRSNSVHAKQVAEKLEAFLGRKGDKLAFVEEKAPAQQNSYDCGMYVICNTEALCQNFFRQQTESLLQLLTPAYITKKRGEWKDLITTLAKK
UCH37 inh – inhibitors of human UCH37 deubiquitinase, primary screen, biochemical, Ub-AMC cleavage, fluorescence | Ubiquitin carboxyl-terminal hydrolase isozyme L5 (Homo sapiens), Q9Y5K5 | purified proteasome/UCH37 | inhibition, % (no concentration beside the values) | 0.33% of 330,000 active | AID 588478, 2011;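 active = mean inhibition over replicate wells above about 20%, limit read from the data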;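 also: 0% = compound-free wells with enzyme and 100% = wells lacking proteasome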
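Material: Human UCH37 enzyme supplied as purified proteasome complex | Schedule: 30 min compound-proteasome preincubation then 25 min substrate reaction, room temperature | Detection: AMC fluorescence from Ub-AMC cleavage, excitation 355 nm, emission 460 nm | Benchmarks: Wells without proteasome as full block, compound-free enzyme plus substrate as uninhibited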
SENP6 block – SENP6 protease inhibitors, primary screen, biochemical, luminescence, uHTS | Sentrin-specific protease 6 (Homo sapiens), Q9GZR1 | inhibition, % at 10 µM | AID 2599, 2010 | 1.8% of 330,000 active | Recombinant SENP6 catalytic domain, aminoluciferin luminescence;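 active = inhibition above about 50% at the single tested dose, limit read from the data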;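 also: plate controls were DMSO wells with enzyme for no effect and DMSO wells lacking enzyme for full effect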
SENP8 block-2 – human SENP8 protease inhibitors, primary screen, biochemical, fluorescence, Nedd8 protein substrate, uHTS. Sentrin-specific protease 8 (Homo sapiens), Q96LD8. recombinant SENP8. inhibition, % at 20 µM. 0.64% of 360,000 active. AID 602440, 2012; in the data active = inhibition mostly above about 40%, no sharp cut-off; inactive = mostly below about 27%
SENP8 confirm – SENP8 protease inhibitors, retest, confirmation, biochemical, luminescence, single concentration | AID 488912, 2010 | inhibition, % at 12.5 µM | Recombinant SENP8, Z-RLRGG-aminoluciferin luminescence, 60 min | shares compounds with SENP7 inh | 40% of 6,200 active;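 active = mean inhibition across replicates above about 50%, limit read from the data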
SENP6 confirm – SENP6 protease inhibitors, confirmation, biochemical, luminescence, single concentration; inhibition, % at 12.5 µM; 58% of 6,200 active; recombinant SENP6, Z-RLRGG-aminoluciferin luminescence; shares compounds with SENP7 inh
SENP7 confirm – SENP7 protease inhibitors, retest, confirmation, biochemical, luminescence, single concentration. inhibition, % at 12.5 µM. 69% of 6,200 active. AID 488917, 2010. recombinant SENP7, Z-RLRGG-aminoluciferin luminescence, 40 min. shares compounds with SENP7 inh
Casp3 select – caspase-3 protease inhibitors, confirmation, selectivity assay for SENP inhibitor project, biochemical, single concentration; purified caspase-3, Z-DEVD-aminoluciferin luminescence, 60 min; shares compounds with SENP7 inh; 60% of 6,200 active; inhibition, % at 12.5 µM; AID 488918, 2010;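 active = mean inhibition above about 50%, limit read from the data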;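 also: plate controls were enzyme with DMSO for no effect and wells without caspase-3 for full effect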
Target sequence (P42574 28-227 limits assumed): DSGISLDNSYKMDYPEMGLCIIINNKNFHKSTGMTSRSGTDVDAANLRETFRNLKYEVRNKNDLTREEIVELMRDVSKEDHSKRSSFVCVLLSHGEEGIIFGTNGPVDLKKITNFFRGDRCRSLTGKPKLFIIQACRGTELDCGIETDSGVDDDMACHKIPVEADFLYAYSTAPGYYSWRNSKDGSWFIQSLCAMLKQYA
SENP luc ctr – interferes with luciferase luminescence in SENP counter-screen; shares compounds with SENP7 inh; Pre-incubated SENP8/Z-RLRGG-aminoluciferin, luciferase luminescence interference; inhibition, % at 12.5 µM; 39% of 6,200 active; AID 488919;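 active = mean inhibition above about 50% when retested at one dose, limit read from the data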;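 also: plate controls were DMSO wells with completed reaction for no effect and substrate without enzyme for full effect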
Active calls of the source: *. Sampled rows, rich in hits. Any-hit rate of the full collection: about 2.6%.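 The calls were made as follows, unless noted: active = mean inhibition above about 50% in the one-dose retest (limit read from the data); inactive = the rest.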

Results for O=C(O)c1cc([N+](=O)[O-])ccc1Nc1ccccc1 ?
SENP7 inh: 6; SENP1 inh: 0; SENP8 block-1: 6; UCH37 inh: 14; SENP6 block: 13; SENP8 block-2: 3

How did CS(=O)(=O)Nc1ccc(C(=O)Nc2ccc3ccccc3c2)cc1 do in these assays?
SENP7 inh: 58*; SENP1 inh: 1; SENP8 block-1: -1; UCH37 inh: -30; SENP6 block: 37; SENP8 block-2: 1; SENP8 confirm: 4; SENP6 confirm: 1; SENP7 confirm: 65*; Casp3 select: 48; SENP luc ctr: 25

How did Cc1ccc(Nc2nc3nonc3[nH]c2=O)cc1 do in these assays?
SENP7 inh: 60*; SENP1 inh: 2; SENP8 block-1: 60*; UCH37 inh: 11; SENP6 block: 36; SENP8 block-2: 10; SENP8 confirm: 75*; SENP6 confirm: 66*; SENP7 confirm: 84*; Casp3 select: 74*; SENP luc ctr: 71*

How did Oc1oc(-c2ccccc2)nc1/C=N/c1ccccn1 do in these assays?
SENP7 inh: -14; SENP1 inh: 1; SENP8 block-1: -20; SENP6 block: -11; SENP8 block-2: -44

Results for O=C(O)c1ccc(NC(=S)NC(=O)c2ccc3ccccc3c2)cc1 ?
SENP7 inh: 24; SENP1 inh: -1; SENP8 block-1: -7; UCH37 inh: 4; SENP6 block: -9; SENP8 block-2: 11

Results for Cc1cc(C)nc(NC(=O)/C=C/c2ccc3c(c2)OCO3)c1 ?
SENP7 inh: 90*; SENP1 inh: -1; SENP8 block-1: 71*; UCH37 inh: -10; SENP6 block: 86*; SENP8 block-2: -255; SENP8 confirm: 12; SENP6 confirm: 73*; SENP7 confirm: 100*; Casp3 select: 88*; SENP luc ctr: 52*

Results for Cc1ccccc1NC(=O)Cn1c(C)nc2ccc(NC(=O)C3CC3)cc2c1=O ?
SENP7 inh: 71*; SENP1 inh: 0; SENP8 block-1: 4; UCH37 inh: 0; SENP6 block: -7; SENP8 block-2: -2; SENP8 confirm: 6; SENP6 confirm: 5; SENP7 confirm: 13; Casp3 select: 8; SENP luc ctr: 2

Results for Cc1ccsc1C(=O)OCc1nnc(-c2ccccc2)o1 ?
SENP7 inh: 59*; SENP1 inh: 1; SENP8 block-1: 52*; UCH37 inh: 0; SENP6 block: 59*; SENP8 block-2: 12; SENP8 confirm: 57*; SENP6 confirm: 55*; SENP7 confirm: 76*; Casp3 select: 56*; SENP luc ctr: 50*

What do the screens show for `O=C(Nc1ccc(Cl)cn1)c1ccc2c(Cl)c3c(nc2c1)CCC3`?
SENP7 inh: 71*; SENP1 inh: 4; SENP8 block-1: 1; UCH37 inh: -10; SENP6 block: 2; SENP8 block-2: -3; SENP8 confirm: -20; SENP6 confirm: -18; SENP7 confirm: 11; Casp3 select: 27; SENP luc ctr: 3

What do the screens show for `Cc1[nH]c2ccccc2c1C=NNc1nc(N2CCCCC2)nc(N2CCCCC2)n1`?
UCH37 inh: 5

What do the screens show for `O=C(Cc1n[nH]c(=O)c2ccccc12)NN=Cc1cc2c(cc1Cl)OCO2`?
UCH37 inh: -16

How did CCC(C)NC(=O)C1CCN(C(=O)N(C)C)CC1 (stereo not drawn) do in these assays?
SENP7 inh: 102*; SENP1 inh: 1; SENP8 block-1: -5; UCH37 inh: 0; SENP6 block: 5; SENP8 block-2: 15; SENP8 confirm: -1; SENP6 confirm: -1; SENP7 confirm: -4; Casp3 select: -4; SENP luc ctr: -6

How did CCc1nnc(NC(=O)c2cccc(S(=O)(=O)N3CCc4ccccc43)c2)s1 do in these assays?
SENP7 inh: -3; SENP1 inh: -1; SENP8 block-1: -5; UCH37 inh: -4; SENP6 block: -28; SENP8 block-2: 6

Results for O=C(COC(=O)c1ccc([N+](=O)[O-])s1)c1ccc[nH]1 ?
SENP7 inh: 6; SENP1 inh: 2; SENP8 block-1: 57*; SENP6 block: 35; SENP8 block-2: 34; SENP8 confirm: 29; SENP6 confirm: 79*; SENP7 confirm: 24; Casp3 select: 19; SENP luc ctr: -8

What do the screens show for `COc1ccc(C(=O)c2c(C(F)(F)F)oc3c2C(=O)c2ccccc2C3=O)cc1OC`?
SENP7 inh: 45; SENP1 inh: 1; SENP8 block-1: 60*; UCH37 inh: 16; SENP6 block: 58*; SENP8 block-2: 63*; SENP8 confirm: 10; SENP6 confirm: 79*; SENP7 confirm: 32; Casp3 select: 78*; SENP luc ctr: 1

How did CC(Cc1ccccc1)=NNC(=O)CNC(=O)c1ccccc1Br do in these assays?
UCH37 inh: -2

How did Cc1ccc(Nc2nc(-c3c(C)n(C)n(-c4ccccc4)c3=O)c(C)s2)cc1 do in these assays?
SENP7 inh: 7; SENP1 inh: -1; SENP8 block-1: -1; UCH37 inh: 2; SENP6 block: 1; SENP8 block-2: -7

How did COc1ccc(-c2cc(-c3ccc(Cl)cc3)n[nH]2)c(O)c1 do in these assays?
SENP7 inh: 64*; SENP1 inh: 2; SENP8 block-1: 64*; UCH37 inh: 2; SENP6 block: 70*; SENP8 block-2: 19; SENP8 confirm: 25; SENP6 confirm: 48; SENP7 confirm: 87*; Casp3 select: 14; SENP luc ctr: 66*

What do the screens show for `COc1ccc(-c2ccc(SCc3ccccn3)nn2)cc1OC`?
SENP7 inh: -5; SENP1 inh: -11; SENP8 block-1: -21; UCH37 inh: 3; SENP6 block: -57; SENP8 block-2: -1

Results for CC(=O)Nc1sc2c(c1C#N)CCCC2 ?
SENP7 inh: -6; SENP1 inh: 0; SENP8 block-1: -4; UCH37 inh: 0; SENP6 block: 4; SENP8 block-2: 10
